Results on twelve molecules are retold here after ChEMBL document CHEMBL1136028, “Design and synthesis of orally bioavailable inhibitors of inducible nitric oxide synthase. Part 1: synthesis and biological evaluation of dihydropyridin-2-imines” (Bioorg Med Chem Lett, 2002).

For experiment [1], the target named is T1, Nitric oxide synthase 3 (Homo sapiens) (UniProt P29474).
T1 sequence (whole entry): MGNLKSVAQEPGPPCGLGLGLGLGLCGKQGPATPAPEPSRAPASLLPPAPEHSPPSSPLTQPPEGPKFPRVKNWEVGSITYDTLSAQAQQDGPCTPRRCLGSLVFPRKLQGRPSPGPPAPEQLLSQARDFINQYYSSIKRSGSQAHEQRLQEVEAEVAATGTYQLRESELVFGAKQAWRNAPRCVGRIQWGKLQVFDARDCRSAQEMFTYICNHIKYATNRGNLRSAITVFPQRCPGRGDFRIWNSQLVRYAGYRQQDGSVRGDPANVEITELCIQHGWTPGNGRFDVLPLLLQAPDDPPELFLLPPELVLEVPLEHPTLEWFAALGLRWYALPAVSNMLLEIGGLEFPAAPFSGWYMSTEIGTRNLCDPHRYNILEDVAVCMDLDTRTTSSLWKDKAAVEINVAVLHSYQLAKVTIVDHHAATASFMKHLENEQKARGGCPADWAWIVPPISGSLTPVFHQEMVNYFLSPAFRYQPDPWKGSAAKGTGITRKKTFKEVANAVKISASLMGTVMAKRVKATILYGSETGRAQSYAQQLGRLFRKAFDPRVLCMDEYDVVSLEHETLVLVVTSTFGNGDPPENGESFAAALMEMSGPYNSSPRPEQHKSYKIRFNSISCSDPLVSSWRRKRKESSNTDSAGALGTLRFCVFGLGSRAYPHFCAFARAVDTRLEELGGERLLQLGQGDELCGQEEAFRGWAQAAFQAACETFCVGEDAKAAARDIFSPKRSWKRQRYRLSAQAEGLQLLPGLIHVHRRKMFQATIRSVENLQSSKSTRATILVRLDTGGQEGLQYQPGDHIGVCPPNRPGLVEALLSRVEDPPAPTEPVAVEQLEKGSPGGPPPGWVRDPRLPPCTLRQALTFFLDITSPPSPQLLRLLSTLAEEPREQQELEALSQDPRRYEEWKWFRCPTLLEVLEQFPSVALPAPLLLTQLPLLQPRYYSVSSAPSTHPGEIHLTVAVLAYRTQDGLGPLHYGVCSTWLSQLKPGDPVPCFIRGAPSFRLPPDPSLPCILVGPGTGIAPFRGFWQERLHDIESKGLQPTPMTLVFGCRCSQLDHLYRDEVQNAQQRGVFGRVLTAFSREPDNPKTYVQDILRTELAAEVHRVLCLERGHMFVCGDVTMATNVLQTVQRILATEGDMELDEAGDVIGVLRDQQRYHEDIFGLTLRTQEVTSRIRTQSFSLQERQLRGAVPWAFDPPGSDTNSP
As to the kind of experiment: Selectivity was evaluated as the rate of the IC50 values for Endothelial Nitric Oxide Synthase and Inducible nitric oxide synthase.

Another experiment has as its target T2, Nitric oxide synthase 3 (Homo sapiens, UniProt P29474).
T2 sequence (P29474 whole entry): T1 sequence (whole entry)
As to the kind of experiment: Inhibition of human endothelial Nitric Oxide Synthase expressed in Sf-21 cells. Also on record: species or system Sf21. Summed up: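 Human eNOS was overexpressed in Sf-21 insect cells by infection with baculovirus carrying heNOS cDNA, then partially purified on 2',5'-ADP-Sepharose. Activity was read as [14C]-L-arginine to L-citrulline conversion at several inhibitor and L-arginine levels. Ki and mode of inhibition came from Dixon and Lineweaver–Burk plots.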

The target in experiment [2] is T3, Nitric oxide synthase, inducible (Homo sapiens, UniProt P35228). The experiment is described as follows: Concentration required to inhibit Inducible nitric oxide synthase over expressed in A549 cells. It is filed as cell-based. In short, it runs like this:
(§1)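 Human iNOS was induced in A549 cells by LPS plus cytokines (10 ng/mL TNF-a, 5 ng/mL IL-1b, 100 ng/mL interferon-g), then partially purified on 2',5'-ADP-Sepharose. Activity was read as conversion of [14C]-L-arginine to L-citrulline at several inhibitor and L-arginine levels. Ki and mode of inhibition came from Dixon and Lineweaver–Burk plots.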

Experiment [3] has as its target Nitric oxide synthase (inducible and endothelial) (Homo sapiens) (UniProt P35228+P29474). As to the kind of experiment: Selectivity was evaluated as the rate of the IC50 values for heNOS and hiNOS. It is filed as protein assay.
Experiment [4] has as its target T3, Nitric oxide synthase, inducible. As to the kind of experiment: Concentration required to inhibit human Inducible nitric oxide synthase over expressed in A549 cells. It is filed as cell-based. In short, it runs like this:
as §1

A short description of experiment [5]: Ratio of MTD/ID50 for NOx accumulation in mice. It is filed as functional. In short, it runs like this:
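Balb/c mice, 7 weeks old, got LPS 10 mg/kg iv, then test compound or saline sc 3 h later. Plasma was taken from the abdominal aorta at 6 h, and NOx accumulated over 3 h was measured. ID50 is the sc dose halving LPS-induced NOx. MTD is the highest iv dose in normal mice with no death within 24 h. Ratio is MTD/ID50.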

The target of experiment [6] is T4, Nitric oxide synthase, inducible (Mus musculus, UniProt P29477).
T4 sequence (P29477 whole entry): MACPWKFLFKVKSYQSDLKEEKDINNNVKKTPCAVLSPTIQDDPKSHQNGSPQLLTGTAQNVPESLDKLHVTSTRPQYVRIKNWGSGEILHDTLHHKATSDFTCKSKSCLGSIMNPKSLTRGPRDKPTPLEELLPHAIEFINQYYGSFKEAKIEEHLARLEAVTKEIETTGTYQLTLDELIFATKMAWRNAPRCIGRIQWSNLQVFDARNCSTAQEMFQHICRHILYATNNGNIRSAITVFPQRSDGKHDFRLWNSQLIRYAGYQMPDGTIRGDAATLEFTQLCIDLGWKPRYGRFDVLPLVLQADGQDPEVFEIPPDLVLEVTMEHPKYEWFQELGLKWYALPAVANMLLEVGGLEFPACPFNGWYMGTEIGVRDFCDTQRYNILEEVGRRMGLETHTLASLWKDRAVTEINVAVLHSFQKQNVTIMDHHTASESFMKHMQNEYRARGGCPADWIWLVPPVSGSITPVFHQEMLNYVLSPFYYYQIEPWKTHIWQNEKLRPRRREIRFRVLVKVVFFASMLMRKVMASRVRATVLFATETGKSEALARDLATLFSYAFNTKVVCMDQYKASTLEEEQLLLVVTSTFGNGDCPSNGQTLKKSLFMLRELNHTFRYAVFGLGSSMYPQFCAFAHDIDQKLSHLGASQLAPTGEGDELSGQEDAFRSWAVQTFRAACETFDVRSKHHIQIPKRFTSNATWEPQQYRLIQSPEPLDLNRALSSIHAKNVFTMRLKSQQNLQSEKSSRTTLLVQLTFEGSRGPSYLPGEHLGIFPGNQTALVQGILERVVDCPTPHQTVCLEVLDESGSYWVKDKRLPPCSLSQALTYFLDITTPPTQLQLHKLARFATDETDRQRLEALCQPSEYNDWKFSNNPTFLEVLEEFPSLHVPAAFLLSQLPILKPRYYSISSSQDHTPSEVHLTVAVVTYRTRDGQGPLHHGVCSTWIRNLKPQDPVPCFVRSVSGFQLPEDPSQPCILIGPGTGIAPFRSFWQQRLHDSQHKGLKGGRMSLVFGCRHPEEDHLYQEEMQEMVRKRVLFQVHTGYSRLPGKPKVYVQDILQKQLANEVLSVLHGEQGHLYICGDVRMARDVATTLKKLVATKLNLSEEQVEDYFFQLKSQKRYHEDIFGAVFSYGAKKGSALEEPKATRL
As to the kind of experiment: The concentration required for inhibition of Inducible nitric oxide synthase in mouse. In short, it runs like this:
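Enzyme was commercially purchased recombinant mouse iNOS, tested for inhibition by the test compounds.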

Experiment [7] concerns Mus musculus. The experiment is described as follows: The dose required for 50% inhibition of NOx accumulation in mice induced by LPS treatment after subcutaneous administration. It is filed as functional. To be noted: sc, read-out: ID50 (the source's name).
The subject of experiment [8] is Mus musculus. The experiment is described as follows: Maximum tolerated dose (MTD) at which no death was observed within 24 hr after intravenous administration. It is filed as functional. Summed up:
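Normal mice (mouse acute toxicity) given a single intravenous dose of test compound. MTD taken as the maximum dose at which no death was observed within 24 h after injection.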

T3 sequence (P35228 whole entry): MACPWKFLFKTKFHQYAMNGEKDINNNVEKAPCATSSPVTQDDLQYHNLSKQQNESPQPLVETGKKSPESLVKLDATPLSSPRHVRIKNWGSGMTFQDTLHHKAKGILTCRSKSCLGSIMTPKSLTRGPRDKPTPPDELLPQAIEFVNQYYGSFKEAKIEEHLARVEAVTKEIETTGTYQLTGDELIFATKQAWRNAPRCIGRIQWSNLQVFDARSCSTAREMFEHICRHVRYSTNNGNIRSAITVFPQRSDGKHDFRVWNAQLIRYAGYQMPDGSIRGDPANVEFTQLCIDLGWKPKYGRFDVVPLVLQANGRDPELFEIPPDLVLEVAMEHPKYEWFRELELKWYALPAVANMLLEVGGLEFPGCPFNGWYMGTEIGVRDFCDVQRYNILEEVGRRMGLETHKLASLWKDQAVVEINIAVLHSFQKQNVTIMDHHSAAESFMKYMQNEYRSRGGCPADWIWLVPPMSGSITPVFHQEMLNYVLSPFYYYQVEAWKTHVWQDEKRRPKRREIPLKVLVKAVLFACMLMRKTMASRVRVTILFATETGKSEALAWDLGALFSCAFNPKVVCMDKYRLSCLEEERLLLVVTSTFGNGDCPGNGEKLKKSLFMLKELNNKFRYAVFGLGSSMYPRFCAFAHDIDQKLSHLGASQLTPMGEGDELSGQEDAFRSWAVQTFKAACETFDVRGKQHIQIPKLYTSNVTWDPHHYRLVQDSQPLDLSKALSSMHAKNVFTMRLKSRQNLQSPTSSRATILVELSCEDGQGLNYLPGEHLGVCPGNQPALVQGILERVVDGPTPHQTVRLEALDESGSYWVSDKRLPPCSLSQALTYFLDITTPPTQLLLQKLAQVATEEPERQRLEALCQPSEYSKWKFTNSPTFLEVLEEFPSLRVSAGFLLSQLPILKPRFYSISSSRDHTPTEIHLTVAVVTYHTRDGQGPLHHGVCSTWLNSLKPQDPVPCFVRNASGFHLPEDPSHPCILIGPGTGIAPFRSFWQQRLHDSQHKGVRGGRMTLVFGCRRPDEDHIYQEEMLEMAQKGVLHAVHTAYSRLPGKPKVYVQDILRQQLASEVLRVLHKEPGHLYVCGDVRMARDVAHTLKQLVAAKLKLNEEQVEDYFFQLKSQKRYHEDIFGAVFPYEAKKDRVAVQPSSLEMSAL

The IC50 is the concentration at which inhibition is half-maximal. Turning to `CC1=CC(N)=NC(C)C1` (centres undefined), the Ratio in [1] was found to be 1.3. Moreover, the 50% inhibitory concentration (IC50) stood at 240 nM against Nitric oxide synthase 3 and 180 nM in experiment [2].
For the molecule `CC1=CC(N)=N[C@@H]2CCC[C@H]12`, in experiment [3], the Ratio turned out to be 3. Further, the concentration for half-maximal inhibition (IC50) amounted to 170 nM in experiment [4] and 510 nM against Nitric oxide synthase 3.
`CC1=CC(N)=NCC1C` (centres undefined): the Ratio in [1] worked out at 1. For the same molecule, the 50% inhibitory concentration (IC50) against Nitric oxide synthase 3 was determined as 520 nM; in [2], 510 nM.
For the molecule `CC1=CCN=C(N)C1`, the Ratio in experiment [3] was 0.6. The IC50 in experiment [4] turned out to be 700 nM; on Nitric oxide synthase 3 it was 440 nM.
The like results for `CC1=C(C)C(N)=NCC1` were, in that order, 1, 310 nM and 320 nM.
The corresponding values for `CC1(C)C=CC(N)=NC1` are 11.1, 2800 nM and 31000 nM.
For orientation: MTD means the highest dose tested that stayed within the study's limit of toxicity. Read a high MTD as a wide tolerated range. Regarding `CCCC1CC(C)=CC(N)=N1` (centres undefined), the Ratio in [3] came out at 9.7; in experiment [5] it was 14. Besides, the 50% inhibitory concentration (IC50) in experiment [4] worked out at 60 nM; against Nitric oxide synthase 3, 580 nM; in experiment [6], 100 nM. In addition, the ED50 in the experiment with Mus musculus [7] is 0.36 mg/kg. In the experiment with Mus musculus [8], this molecule displayed an MTD of 5 mg/kg.
In the case of `C=CCC1CC(C)=CC(N)=N1` (centres undefined), the Ratio in experiment [3] was determined as 7.2. The molecule also showed an IC50 in experiment [6] of 25 nM. Further, the ED50 in the experiment with Mus musculus [7] came to 0.16 mg/kg. For the same molecule, the maximal tolerated dose (MTD) with Mus musculus [8] worked out at 5 mg/kg.
Turning to `CC1=CC(N)=NCC1(C)C`, the Ratio in [3] was determined as 5; in experiment [5], 71. The IC50 stood at 420 nM in experiment [4], 2100 nM against Nitric oxide synthase 3 and 100 nM in experiment [6]. In addition, the ED50 in the experiment on Mus musculus [7] turned out to be 0.28 mg/kg. Besides, the maximum tolerated dose (MTD) in the experiment on Mus musculus [8] amounted to 20 mg/kg.
For the molecule `CC1=CC(N)=NCC1`, the Ratio amounted to 1.2 in experiment [3] and 130 in experiment [5]. For the same molecule, the IC50 stood at 200 nM in [4], 230 nM on Nitric oxide synthase 3 and 22 nM in experiment [6]. For the same molecule, the ED50 with Mus musculus [7] amounted to 0.16 mg/kg. The MTD in the experiment with Mus musculus [8] was 20 mg/kg.
Take `CC1=CC(N)=N[C@@H]2CCCC[C@H]12`: in experiment [3], the Ratio is 5.3. For the same molecule, the concentration for half-maximal inhibition (IC50) was determined as 1400 nM in experiment [4] and 7400 nM at Nitric oxide synthase 3.
The like results for `CCC1=CC(=N)NCC1` were, in that order, 1.3, 1200 nM and 1500 nM.
